The nature of data set [1]: Plasma pharmacokinetics of carfilzomib after 30-minute intravenous infusion. The data set is classed as in vivo, human. Conditions: for AUClast / T1/2 (terminal elimination half-life): mean ± SD, SD; for Tmax: median (minimum-maximum). Summed up: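 Relapsed/refractory myeloma patients got a 30-min IV infusion of test compound with dexamethasone 40 mg. Plasma was sampled on Days 1 (20 mg/m2) and 15 (70 mg/m2) of Cycle 1: pre-infusion, 5 and 15 min after start, just before end, then 5, 15, 30 min and 1, 2, 4 h post-infusion. Per-patient parameters were summarised as mean ± SD, Tmax as median (min–max).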

The test system of data set [2] is multiple myeloma. The note with it: twice weekly carfilzomib monotherapy 20/45 or 20/56 mg/m^2; cited from earlier work.
Data set [3] relates to multiple myeloma. The note with it: twice weekly carfilzomib monotherapy 20/27 mg/m^2; cited from earlier work.
Setting [4] is: Day 1 of Cycle 1, carfilzomib 20 mg/m^2 iv, N = 6.
The mark [5] stands for this setting: Day 15 of Cycle 1, carfilzomib 70 mg/m^2 iv, N = 5.

The structures appear in SMILES notation. Read-outs that look alike come from different tables or passages of the source.

Consider `CC(C)C[C@H](NC(=O)[C@H](CCc1ccccc1)NC(=O)CN1CCOCC1)C(=O)N[C@@H](Cc1ccccc1)C(=O)N[C@@H](CC(C)C)C(=O)[C@@]1(C)CO1` [carfilzomib], for which the AUClast worked out at 355 ± 120 ng·h/mL in data set [1] (setting [4]) and 1250 ± 285 ng·h/mL in data set [1] (setting [5]). For the same compound, the “T1/2 (terminal elimination half-life)” value in data set [1] (setting [4]) was 41 ± 15.1 min; in data set [1] (setting [5]), 54 ± 4.44 min. Besides, the results for the Tmax in data set [1] (setting [4]) and in data set [1] (setting [5]) were 0.575 (0.250‐0.617) h and 0.467 (0.250‐0.617) h, respectively. The ORR is 57.1% in the data set with multiple myeloma [2] and 22.5% with multiple myeloma [3].

These data come from article PMC6172054 (Cancer Science, 2018).
